Reference: ChEMBL document CHEMBL3751740, “New MKLP-2 inhibitors in the paprotrain series: Design, synthesis and biological evaluations” (Bioorg Med Chem, 2016)

Key:
[1] = target: T1, Kinesin-like protein KIF11 (Homo sapiens) (UniProt P52732); test: Inhibition of porcine brain microtubule-stimulated human recombinant GST-tagged Eg5 ATPase activity at 15 uM by microplate reader in presence of Mg2+ ATP relative to control
T1 sequence (whole entry): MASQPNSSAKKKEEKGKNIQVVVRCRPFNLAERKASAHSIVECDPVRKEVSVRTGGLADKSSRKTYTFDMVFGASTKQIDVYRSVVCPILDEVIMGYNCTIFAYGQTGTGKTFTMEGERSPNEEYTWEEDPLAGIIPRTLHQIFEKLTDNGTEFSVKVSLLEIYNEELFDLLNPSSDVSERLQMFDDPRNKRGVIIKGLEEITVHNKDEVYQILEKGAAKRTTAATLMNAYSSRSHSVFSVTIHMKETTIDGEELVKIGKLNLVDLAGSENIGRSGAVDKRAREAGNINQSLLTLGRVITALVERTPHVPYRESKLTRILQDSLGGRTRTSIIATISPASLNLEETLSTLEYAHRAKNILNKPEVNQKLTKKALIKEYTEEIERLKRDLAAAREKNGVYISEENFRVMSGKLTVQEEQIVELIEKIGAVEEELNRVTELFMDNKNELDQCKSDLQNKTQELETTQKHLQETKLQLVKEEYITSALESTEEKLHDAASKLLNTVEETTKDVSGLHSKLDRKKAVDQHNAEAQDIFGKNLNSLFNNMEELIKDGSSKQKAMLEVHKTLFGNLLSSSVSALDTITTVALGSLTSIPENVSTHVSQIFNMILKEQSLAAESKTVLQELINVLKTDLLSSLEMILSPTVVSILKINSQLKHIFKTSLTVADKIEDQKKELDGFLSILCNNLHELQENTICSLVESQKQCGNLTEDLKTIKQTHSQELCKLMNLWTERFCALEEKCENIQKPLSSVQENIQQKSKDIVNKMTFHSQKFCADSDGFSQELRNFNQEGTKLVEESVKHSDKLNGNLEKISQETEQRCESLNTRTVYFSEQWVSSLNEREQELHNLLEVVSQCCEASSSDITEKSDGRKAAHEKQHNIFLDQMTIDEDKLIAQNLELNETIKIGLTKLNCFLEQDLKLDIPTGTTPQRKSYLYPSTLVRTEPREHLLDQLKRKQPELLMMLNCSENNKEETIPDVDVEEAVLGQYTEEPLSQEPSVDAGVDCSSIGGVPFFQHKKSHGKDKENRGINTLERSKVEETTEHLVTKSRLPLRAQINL
How it was run: (§1)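 Each kinesin motor domain was tested against MT-stimulated ATPase at 22 °C in triplicate, with compounds at 15 µM. Buffer was 7.5 mM PIPES-NaOH pH 7.0 with MgCl2, Taxol, ELIPA reagents and 1.25 mg/mL MTs. Reactions were started with 1 mM Mg2+ATP and read kinetically at 360 nm. Monastrol and AMP-PNP (1 mM) were the controls.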

[2] = target: T2, Kinesin-like protein KIF23 (Homo sapiens) (UniProt Q02241); test: Inhibition of porcine brain microtubule-stimulated human recombinant GST-tagged MKLP1 ATPase activity at 15 uM by microplate reader in presence of Mg2+ ATP relative to control; how it was run: as §1
T2 sequence (whole entry): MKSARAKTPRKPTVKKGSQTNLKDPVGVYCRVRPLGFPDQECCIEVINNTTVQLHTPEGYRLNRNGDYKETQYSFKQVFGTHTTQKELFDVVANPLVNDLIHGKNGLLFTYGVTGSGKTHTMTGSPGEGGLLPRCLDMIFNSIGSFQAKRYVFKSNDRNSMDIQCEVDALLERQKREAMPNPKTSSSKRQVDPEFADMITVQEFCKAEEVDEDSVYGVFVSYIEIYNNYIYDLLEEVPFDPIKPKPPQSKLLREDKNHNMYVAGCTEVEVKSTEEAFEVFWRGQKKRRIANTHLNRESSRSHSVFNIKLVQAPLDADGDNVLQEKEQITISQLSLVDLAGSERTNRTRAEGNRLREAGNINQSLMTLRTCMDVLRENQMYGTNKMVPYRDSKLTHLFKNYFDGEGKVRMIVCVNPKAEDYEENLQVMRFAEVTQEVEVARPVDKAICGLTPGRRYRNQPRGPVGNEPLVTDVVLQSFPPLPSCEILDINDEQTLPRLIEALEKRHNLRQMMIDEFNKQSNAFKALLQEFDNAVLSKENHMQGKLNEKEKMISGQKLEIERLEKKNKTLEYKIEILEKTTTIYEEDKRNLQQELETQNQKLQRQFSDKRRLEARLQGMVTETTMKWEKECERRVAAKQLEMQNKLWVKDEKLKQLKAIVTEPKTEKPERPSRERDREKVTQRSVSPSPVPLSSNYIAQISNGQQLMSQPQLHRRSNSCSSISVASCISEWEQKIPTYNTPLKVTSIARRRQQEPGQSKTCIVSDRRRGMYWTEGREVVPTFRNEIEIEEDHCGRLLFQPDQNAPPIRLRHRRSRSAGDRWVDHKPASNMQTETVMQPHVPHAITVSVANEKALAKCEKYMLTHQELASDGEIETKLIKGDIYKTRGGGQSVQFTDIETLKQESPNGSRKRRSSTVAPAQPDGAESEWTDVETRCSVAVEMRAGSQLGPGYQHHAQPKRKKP

Row | SMILES | inhibition [1] [%] | inhibition [2] [%]
1 | COc1ccc2[nH]cc(/C(C#N)=C/c3cccnc3)c2c1 | < 20 | < 20
2 | N#C/C(=C\c1cccnc1)c1c[nH]c2ccc(OCc3ccccc3)cc12 | < 20 | < 20
3 | CCOC(=O)C1=C(C)NC(=S)NC1c1cccc(O)c1 (configuration not stated) | > 30 | < 20
4 | N#C/C(=C\c1ccc2c(c1)OCO2)c1c[nH]c2ccccc12 | < 20 | < 20

More lines, now with the values ahead:

Row | inhibition [1] [%] | inhibition [2] [%] | SMILES
5 | < 20 | < 20 | COc1ccc2c(/C(C#N)=C/c3cccnc3)c[nH]c2c1
6 | < 20 | < 20 | COc1cccc2[nH]cc(/C(C#N)=C/c3cccnc3)c12
